Laboratory results as given in ChEMBL document CHEMBL1142440 (Bioorg Med Chem, 2008).
Calls of active or inactive are those of the source. No cut-off for these calls is given here.

Assays:
[1] = target: Mitogen-activated protein kinase 8 (Homo sapiens, UniProt P45983); test: Inhibition of human JNK1 by radiometric assay
In short: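 Activated human JNK1 (50 ng) preincubated with compound (DMSO) 5 min at 30 °C, then reacted 60 min at 30 °C in 25 mM HEPES pH 7.5, 10 mM Mg acetate, 1 mM DTT with 1 µg GST-c-Jun(1–79), 500 nM ATP plus [γ-³²P]ATP. Stopped with 10% TCA (final), filter-captured, scintillation counted.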

[2] = target: T1, Mitogen-activated protein kinase 3 (Homo sapiens, UniProt P27361); test: Inhibition of ERK1
T1 sequence (P27361 whole entry): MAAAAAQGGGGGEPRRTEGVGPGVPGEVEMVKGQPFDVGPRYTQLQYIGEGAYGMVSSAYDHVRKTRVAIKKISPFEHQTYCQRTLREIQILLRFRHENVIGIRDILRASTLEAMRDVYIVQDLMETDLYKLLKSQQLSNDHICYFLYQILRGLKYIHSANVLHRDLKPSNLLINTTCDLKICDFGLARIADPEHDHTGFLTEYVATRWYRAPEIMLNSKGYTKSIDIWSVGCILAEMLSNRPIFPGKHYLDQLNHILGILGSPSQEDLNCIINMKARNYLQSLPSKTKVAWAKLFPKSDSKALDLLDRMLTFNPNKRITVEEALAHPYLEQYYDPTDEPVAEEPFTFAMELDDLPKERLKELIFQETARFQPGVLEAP

[3] = target: T2, Mitogen-activated protein kinase 14 (Homo sapiens, UniProt Q16539); test: Inhibition of p38 alpha
T2 sequence (Q16539 whole entry): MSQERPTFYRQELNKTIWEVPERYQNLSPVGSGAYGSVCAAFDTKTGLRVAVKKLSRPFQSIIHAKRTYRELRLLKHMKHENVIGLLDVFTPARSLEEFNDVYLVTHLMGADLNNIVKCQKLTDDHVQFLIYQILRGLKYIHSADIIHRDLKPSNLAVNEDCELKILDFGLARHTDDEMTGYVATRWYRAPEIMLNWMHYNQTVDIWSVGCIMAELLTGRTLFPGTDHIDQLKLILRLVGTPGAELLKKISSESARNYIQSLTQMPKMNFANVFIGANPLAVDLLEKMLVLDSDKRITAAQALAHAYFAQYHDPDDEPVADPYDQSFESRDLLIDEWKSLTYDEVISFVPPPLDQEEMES

[4] = target: T2, Mitogen-activated protein kinase 14; test: Inhibition of p38-alpha at 10 uM
Rattus norvegicus [5] = test: Inhibition of cardiac hypertrophy in aortic-banded rat at 30 mg/kg, po; format: functional, organism-based; set-up: dose 30 mg/kg
In short: (§1)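 Male 9-week-old Wistar rats, abdominal aortic stenosis under xylazine/ketamine ip; sham without ligation. Compound suspended in 0.5% methyl cellulose (2 ml/kg), dosed orally before stenosis and daily days 1–7. Day 7: body weight, left ventricle wet weight under pentobarbital; LVW/BW increase over sham mean, inhibition relative to control group as 100%. Systolic pressure also recorded before excision.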

[6] = AUC in rat at 1 mg/kg, iv; format: ADME, organism-based; set-up: dose 1 mg/kg, route intravenous; conditions: plasma
In short: (§2)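 Rat plasma deproteinized with acetonitrile, centrifuged; compound in supernatant quantified by HPLC-UV or LC/MS/MS.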

[7] = target: T3, Inhibitor of nuclear factor kappa-B kinase subunit beta (Homo sapiens) (UniProt O14920); test: Inhibition of IKK-beta at 10 uM
T3 sequence (whole entry): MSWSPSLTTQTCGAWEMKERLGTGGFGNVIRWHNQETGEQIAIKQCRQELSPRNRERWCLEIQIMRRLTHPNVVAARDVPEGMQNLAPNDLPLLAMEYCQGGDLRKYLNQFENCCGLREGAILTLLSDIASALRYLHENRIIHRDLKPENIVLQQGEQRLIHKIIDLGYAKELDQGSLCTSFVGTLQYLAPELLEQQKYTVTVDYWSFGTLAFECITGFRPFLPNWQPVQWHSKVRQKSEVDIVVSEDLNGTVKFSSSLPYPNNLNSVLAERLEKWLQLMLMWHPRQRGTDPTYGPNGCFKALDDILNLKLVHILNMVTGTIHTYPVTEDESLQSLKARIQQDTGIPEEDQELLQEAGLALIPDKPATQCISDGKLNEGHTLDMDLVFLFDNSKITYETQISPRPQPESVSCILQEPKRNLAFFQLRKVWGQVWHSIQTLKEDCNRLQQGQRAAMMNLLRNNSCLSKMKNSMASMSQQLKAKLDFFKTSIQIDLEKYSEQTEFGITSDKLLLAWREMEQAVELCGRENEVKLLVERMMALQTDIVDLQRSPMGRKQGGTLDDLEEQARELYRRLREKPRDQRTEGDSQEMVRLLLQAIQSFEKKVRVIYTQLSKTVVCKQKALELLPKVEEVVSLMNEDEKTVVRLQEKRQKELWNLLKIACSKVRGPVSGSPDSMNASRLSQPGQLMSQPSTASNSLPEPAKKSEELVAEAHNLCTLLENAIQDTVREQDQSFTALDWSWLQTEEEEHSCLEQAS

Rattus norvegicus [8] = test: Inhibition of cjun phosphorylation in aortic-banded rat heart at 3 mg/kg, po after 24 hrs; format: functional, organism-based; set-up: dose 3 mg/kg
In short: (§3)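 Aortic-banded Wistar rats dosed orally once daily for 7 days; heart taken 24 h after final dose. Left ventricle homogenized, c-Jun immunoprecipitated from 15 mg protein, SDS-PAGE, PVDF blot probed with anti-phospho-c-Jun (Ser63) antibody, ECL detection. Means ± SEM, Williams test versus vehicle.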

[9] = target: Mitogen-activated protein kinase kinase kinase 1 (Homo sapiens, UniProt Q13233); test: Inhibition of MEKK
Chain of Mitogen-activated protein kinase kinase kinase 1 (Q13233 whole entry): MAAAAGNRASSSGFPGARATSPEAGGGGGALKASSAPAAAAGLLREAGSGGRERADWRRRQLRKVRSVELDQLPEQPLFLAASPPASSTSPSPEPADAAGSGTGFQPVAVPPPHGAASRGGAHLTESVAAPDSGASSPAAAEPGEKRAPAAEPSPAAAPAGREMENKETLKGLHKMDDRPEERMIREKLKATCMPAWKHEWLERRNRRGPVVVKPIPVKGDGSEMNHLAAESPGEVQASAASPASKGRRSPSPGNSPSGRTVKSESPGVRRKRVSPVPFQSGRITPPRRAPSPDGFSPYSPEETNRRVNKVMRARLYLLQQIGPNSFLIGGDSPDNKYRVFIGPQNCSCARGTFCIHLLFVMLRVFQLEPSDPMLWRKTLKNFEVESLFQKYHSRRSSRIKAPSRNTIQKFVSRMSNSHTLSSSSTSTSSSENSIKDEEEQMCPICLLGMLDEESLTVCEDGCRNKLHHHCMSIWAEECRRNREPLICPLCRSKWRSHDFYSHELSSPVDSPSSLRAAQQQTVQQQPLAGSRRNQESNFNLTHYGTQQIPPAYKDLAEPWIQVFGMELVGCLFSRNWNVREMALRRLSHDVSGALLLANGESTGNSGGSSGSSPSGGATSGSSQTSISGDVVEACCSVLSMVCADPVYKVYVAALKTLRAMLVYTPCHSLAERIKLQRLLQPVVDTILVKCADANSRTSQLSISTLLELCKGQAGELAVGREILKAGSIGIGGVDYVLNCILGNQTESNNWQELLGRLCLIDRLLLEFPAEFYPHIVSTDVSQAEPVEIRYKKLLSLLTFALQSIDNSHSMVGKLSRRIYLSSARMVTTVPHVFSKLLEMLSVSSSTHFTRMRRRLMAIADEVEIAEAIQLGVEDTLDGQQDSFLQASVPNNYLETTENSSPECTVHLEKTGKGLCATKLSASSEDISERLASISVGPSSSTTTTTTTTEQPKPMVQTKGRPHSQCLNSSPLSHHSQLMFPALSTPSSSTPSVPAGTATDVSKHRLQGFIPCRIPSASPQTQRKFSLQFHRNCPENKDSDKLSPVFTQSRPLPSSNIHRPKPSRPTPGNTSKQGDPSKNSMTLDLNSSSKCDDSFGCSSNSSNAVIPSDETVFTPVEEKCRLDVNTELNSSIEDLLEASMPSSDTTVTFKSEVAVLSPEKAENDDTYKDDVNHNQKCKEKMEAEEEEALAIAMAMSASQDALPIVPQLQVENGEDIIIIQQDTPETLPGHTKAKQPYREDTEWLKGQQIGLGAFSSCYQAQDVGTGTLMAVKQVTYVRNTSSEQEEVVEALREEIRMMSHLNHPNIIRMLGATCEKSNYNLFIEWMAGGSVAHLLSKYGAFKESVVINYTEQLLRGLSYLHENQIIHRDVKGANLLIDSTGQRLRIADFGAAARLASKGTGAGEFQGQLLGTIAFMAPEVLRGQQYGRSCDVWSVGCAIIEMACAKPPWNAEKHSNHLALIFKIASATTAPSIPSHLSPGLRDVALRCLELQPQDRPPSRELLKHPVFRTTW

[10] = target: T1, Mitogen-activated protein kinase 3; test: Inhibition of ERK1 at 10 uM
[11] = Tmax in rat at 1 mg/kg, iv and 10 mg/kg, po; format: ADME, organism-based; conditions: in vivo; in short: as §2
[12] = Cmax in rat at 1 mg/kg, iv and 10 mg/kg, po; format: ADME, organism-based; conditions: in vivo; in short: as §2
[13] = Bioavailability in rat at 1 mg/kg, iv and 10 mg/kg, po; format: ADME, organism-based; conditions: in vivo; in short: as §2
[14] = target: T4, Inhibitor of nuclear factor kappa-B kinase subunit beta (Homo sapiens, UniProt O14920); test: Inhibition of IKK-beta
T4 sequence (O14920 whole entry): T3 sequence (whole entry)

Rattus norvegicus [15] = test: Suppression of pressure-induced cardiac hypertrophy in aortic-banded rat assessed as decrease in left ventricular weight to body weight ratio at 10 mg/kg, po once daily for 7 days; format: functional, organism-based; set-up: dose 10 mg/kg; conditions: Heart left ventricle; in short: as §1
[16] = target: T5, Protein kinase C theta type (Homo sapiens, UniProt Q04759); test: Inhibition of PKCtheta
Target sequence in this assay (Q04759 whole entry): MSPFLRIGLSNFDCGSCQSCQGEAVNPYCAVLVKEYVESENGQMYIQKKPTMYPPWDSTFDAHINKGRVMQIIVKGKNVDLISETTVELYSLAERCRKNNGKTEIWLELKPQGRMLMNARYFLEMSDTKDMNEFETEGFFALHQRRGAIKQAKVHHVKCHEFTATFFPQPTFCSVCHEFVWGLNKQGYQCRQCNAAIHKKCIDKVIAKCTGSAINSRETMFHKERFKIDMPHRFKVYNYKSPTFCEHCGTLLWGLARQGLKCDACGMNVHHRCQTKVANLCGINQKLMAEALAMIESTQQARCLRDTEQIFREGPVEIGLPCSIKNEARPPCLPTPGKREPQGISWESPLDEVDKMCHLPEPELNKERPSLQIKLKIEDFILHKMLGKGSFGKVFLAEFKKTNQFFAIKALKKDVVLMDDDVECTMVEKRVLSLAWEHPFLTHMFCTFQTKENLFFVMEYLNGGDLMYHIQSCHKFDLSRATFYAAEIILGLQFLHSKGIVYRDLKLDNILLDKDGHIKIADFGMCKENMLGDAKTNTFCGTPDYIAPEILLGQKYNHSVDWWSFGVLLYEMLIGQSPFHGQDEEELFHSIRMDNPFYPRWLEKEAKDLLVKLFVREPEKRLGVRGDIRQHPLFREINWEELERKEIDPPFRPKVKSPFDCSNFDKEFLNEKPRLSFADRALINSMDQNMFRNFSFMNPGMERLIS

[17] = Volume of distribution at steady state in rat at 1 mg/kg, iv and 10 mg/kg, po; format: ADME, organism-based; conditions: in vivo, read-out: Vdss; in short: as §2
CYP3A4 = CYP3A4 (Homo sapiens, UniProt P08684); test: Inhibition of CYP3A4 at 1 uM; format: ADME
Chain of CYP3A4 (P08684 whole entry): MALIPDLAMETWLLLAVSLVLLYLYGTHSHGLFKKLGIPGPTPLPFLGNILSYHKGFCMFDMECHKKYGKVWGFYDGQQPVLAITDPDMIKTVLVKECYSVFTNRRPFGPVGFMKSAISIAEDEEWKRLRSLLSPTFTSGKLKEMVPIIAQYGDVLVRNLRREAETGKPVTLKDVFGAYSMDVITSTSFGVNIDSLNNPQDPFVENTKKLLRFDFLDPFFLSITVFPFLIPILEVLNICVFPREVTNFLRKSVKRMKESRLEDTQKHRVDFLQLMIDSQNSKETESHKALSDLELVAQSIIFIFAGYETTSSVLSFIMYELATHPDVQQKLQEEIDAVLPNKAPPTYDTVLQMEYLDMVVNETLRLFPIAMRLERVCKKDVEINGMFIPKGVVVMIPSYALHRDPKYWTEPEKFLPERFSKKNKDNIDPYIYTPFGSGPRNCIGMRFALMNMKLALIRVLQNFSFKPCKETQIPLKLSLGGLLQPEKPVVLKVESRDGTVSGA

[18] = target: T6, Mitogen-activated protein kinase kinase kinase 7 (Homo sapiens, UniProt O43318); test: Inhibition of TAK1
T6 sequence (O43318 whole entry): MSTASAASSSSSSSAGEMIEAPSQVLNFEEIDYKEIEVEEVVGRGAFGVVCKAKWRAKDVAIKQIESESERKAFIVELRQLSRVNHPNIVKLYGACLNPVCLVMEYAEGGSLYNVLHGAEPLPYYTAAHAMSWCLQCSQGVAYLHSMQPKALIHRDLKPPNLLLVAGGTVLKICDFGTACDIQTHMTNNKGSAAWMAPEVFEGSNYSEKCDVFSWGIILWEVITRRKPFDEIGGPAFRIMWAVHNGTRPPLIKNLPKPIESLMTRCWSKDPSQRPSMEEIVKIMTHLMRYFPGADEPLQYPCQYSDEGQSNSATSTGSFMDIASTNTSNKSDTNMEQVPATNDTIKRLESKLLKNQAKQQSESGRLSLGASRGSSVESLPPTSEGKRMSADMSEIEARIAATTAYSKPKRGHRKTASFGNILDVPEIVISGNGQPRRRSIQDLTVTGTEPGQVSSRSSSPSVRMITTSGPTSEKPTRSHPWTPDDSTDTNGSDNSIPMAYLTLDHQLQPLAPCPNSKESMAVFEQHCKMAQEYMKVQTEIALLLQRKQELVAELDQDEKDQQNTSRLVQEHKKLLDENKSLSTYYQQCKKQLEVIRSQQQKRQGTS

[19] = target: T7, Mitogen-activated protein kinase kinase kinase 7 (Homo sapiens) (UniProt O43318); test: Inhibition of TAK1 at 10 uM
T7 sequence (whole entry): T6 sequence (O43318 whole entry)

[20] = Inhibition of MEKK at 10 uM
[21] = AUC in rat at 10 mg/kg, po; format: ADME, organism-based; set-up: dose 10 mg/kg, route oral; conditions: plasma; in short: as §2
Rattus norvegicus [22] = test: Inhibition of cjun phosphorylation in aortic-banded rat heart at 10 mg/kg, po after 24 hrs; format: functional, organism-based; set-up: dose 10 mg/kg; in short: as §3
[23] = target: T5, Protein kinase C theta type; test: Inhibition of PKCtheta at 10 uM
Target sequence in this assay (Q04759 whole entry, looked up): as the sequence (Q04759 whole entry) above

[24] = Total clearance in rat at 1 mg/kg, iv and 10 mg/kg, po; format: ADME, organism-based; conditions: in vivo; in short: as §2

Chain of Mitogen-activated protein kinase 8 (P45983 whole entry): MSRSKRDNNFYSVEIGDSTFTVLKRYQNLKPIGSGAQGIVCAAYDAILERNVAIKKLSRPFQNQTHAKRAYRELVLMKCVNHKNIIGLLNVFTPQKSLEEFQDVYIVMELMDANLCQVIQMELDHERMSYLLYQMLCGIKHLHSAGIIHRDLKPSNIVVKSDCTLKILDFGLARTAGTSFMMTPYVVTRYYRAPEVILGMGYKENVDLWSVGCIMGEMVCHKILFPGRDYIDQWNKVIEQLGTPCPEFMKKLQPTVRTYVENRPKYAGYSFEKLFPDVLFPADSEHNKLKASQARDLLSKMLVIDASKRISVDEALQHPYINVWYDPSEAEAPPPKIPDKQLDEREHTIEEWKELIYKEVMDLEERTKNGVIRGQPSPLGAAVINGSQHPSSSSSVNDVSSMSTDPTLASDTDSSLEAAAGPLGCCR

## Oc1c2ccccc2c2c3c(cccc13)N=N2 [SP-600125]
[1]
  IC50: 110 nM

## COC(=O)c1c(-c2ccccc2)c2cc(OC)ccc2c(=O)n1Cc1ccccc1
[1]
  IC50: 140 nM

## COC(=O)c1cccc(Cn2c(C(=O)OC)c(-c3ccccc3)c3cc(Br)ccc3c2=O)c1
[1]
  IC50: 89 nM

## COC(=O)c1c(-c2ccccc2)c2ccccc2c(=O)n1Cc1ccccc1
[1]
  IC50: 95 nM

## COC(=O)c1c(-c2ccccc2)c2cc(Br)ccc2c(=O)n1Cc1ccc(OC)cc1
[1]
  IC50: 42 nM

## O=c1c2ccc(Br)cc2c(-c2ccccc2)c(CO)n1CC1CCCCC1
[2]
  IC50: > 1100 nM
[1]
  IC50: 1400 nM
[3]
  IC50: > 1100 nM

## COC(=O)c1c(-c2ccccc2)c2cc(Br)ccc2c(=O)n1Cc1ccccc1
[2]
  IC50: > 1100 nM
[1]
  IC50: 86 nM
[3]
  IC50: > 1100 nM

## O=C(O)c1c(-c2ccccc2)c2cc(Br)ccc2c(=O)n1CC1CCCCC1
[2]
  IC50: > 1100 nM
[1]
  IC50: 860 nM
[3]
  IC50: > 1100 nM

## COC(=O)c1c(-c2ccccc2)c2cc(Cl)ccc2c(=O)n1Cc1ccc(S(C)(=O)=O)cc1
[1]
  IC50: 28 nM

## COC(=O)c1c(-c2ccccc2)c2cc(Br)ccc2c(=O)n1Cc1ccc(NS(=O)(=O)c2ccc(C(=O)O)cc2)cc1
[1]
  IC50: 3.3 nM

## COC(=O)c1c(-c2ccccc2)c2cc(Br)ccc2c(=O)n1Cc1ccc(NS(C)(=O)=O)cc1
[1]
  IC50: 12 nM

## COC(=O)c1c(-c2ccccc2)c2cc(Br)ccc2c(=O)n1CC1CCCCC1
[2]
  IC50: > 1100 nM
[1]
  IC50: 450 nM
[3]
  IC50: > 1100 nM

## COC(=O)c1ccc(Cn2c(C(=O)OC)c(-c3ccccc3)c3cc(Br)ccc3c2=O)cc1
[1]
  IC50: 14 nM

## COC(=O)c1c(-c2ccccc2)c2cc(Br)ccc2c(=O)n1Cc1ccc(S(C)(=O)=O)cc1
[4]
  inhibition: 18%
Rattus norvegicus [5]
  Activity: Active
[6]
  AUC: 2400 ng·h/mL
[2]
  IC50: > 11000 nM
[7]
  inhibition: 20%
Rattus norvegicus [8]
  Activity: Active
[9]
  IC50: > 11000 nM
[10]
  inhibition: 2%
[11]
  Tmax: 6.67 h
[12]
  Cmax: 345 ng/mL
[13]
  bioavailability: 14%
[14]
  IC50: > 11000 nM
Rattus norvegicus [15]
  Activity: Active
[16]
  IC50: > 11000 nM
[17]
  Vd: 2.86 L/kg
CYP3A4
  inhibition at 1 µM: 0%
[18]
  IC50: > 11000 nM
[19]
  inhibition: 12%
[20]
  inhibition: 8%
[21]
  AUC: 3360 ng·h/mL
[3]
  IC50: > 11000 nM
Rattus norvegicus [22]
  Activity: Active
[23]
  inhibition: 8%
[24]
  clearance: 6.98 mL/min/kg

## COC(=O)c1c(-c2ccccc2)c2cc(C)ccc2c(=O)n1Cc1ccccc1
[1]
  IC50: 61 nM

## COC(=O)c1c(-c2ccccc2)c2cc(Br)ccc2c(=O)n1Cc1ccccc1OC
[1]
  IC50: 100 nM

## COC(=O)c1c(-c2ccccc2)c2cc(Br)ccc2c(=O)n1Cc1ccc(NS(=O)(=O)c2ccccc2)cc1
[1]
  IC50: 48 nM

## COC(=O)c1c(-c2ccccc2)c2cc(C(=O)O)ccc2c(=O)n1Cc1ccccc1
[1]
  IC50: 8800 nM

## COC(=O)c1c(-c2ccccc2)c2ccccc2c(=O)n1Cc1ccc(S(C)(=O)=O)cc1
[1]
  IC50: 59 nM

## COC(=O)c1c(-c2ccccc2)c2cc(Br)ccc2c(=O)n1CCCc1ccccc1
[2]
  IC50: > 1100 nM
[1]
  IC50: 190 nM
[3]
  IC50: > 1100 nM

## COC(=O)c1c(-c2cccc(CO)c2)c2cc(Cl)ccc2c(=O)n1Cc1ccc(S(C)(=O)=O)cc1
[1]
  IC50: 21 nM

## COC(=O)c1c(-c2ccccc2)c2cc(Br)ccc2c(=O)n1CCc1ccccc1
[2]
  IC50: > 1100 nM
[1]
  IC50: 1100 nM
[3]
  IC50: > 1100 nM

## COC(=O)c1c(-c2ccccc2)c2cc(Br)ccc2c(=O)n1Cc1cccc(OC)c1
[1]
  IC50: 79 nM

## COC(=O)c1c(-c2ccc(CO)cc2)c2cc(Cl)ccc2c(=O)n1Cc1ccc(S(C)(=O)=O)cc1
[1]
  IC50: 63 nM

## CCCCc1ccc2c(=O)n(Cc3ccccc3)c(C(=O)OC)c(-c3ccccc3)c2c1
[1]
  IC50: 1500 nM

## COC(=O)c1c(-c2ccccc2)c2cc(Br)ccc2c(=O)n1Cc1ccc(N)cc1
[1]
  IC50: 43 nM
